ChEMBL document CHEMBL1151981, “Bioactive pyridine-N-oxide disulfides from Allium stipitatum” (J Nat Prod, 2009)
Activity calls are given as the source filed them.

Columns and labels:
[1] = tested on: Mycobacterium tuberculosis; assay: Upregulation of Rv1335 RNA expression in Mycobacterium tuberculosis H37Rv ATCC 27294 at 2 to 10 ug/ml after 6 hrs by microarray analysis; assay type: functional, organism-based
Summary of the method: (§1)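 H37Rv grown in 7H9 with 0.2% glycerol, 0.5% BSA fraction V, 0.05% Tween 80, 0.08% NaCl and 0.2% glucose to OD650 0.3. Treated with 2, 5 or 10 µg/mL compound, or matching DMSO, for 6 h. RNA isolated, labelled cDNA hybridised to microarrays. Predictive genes found by class prediction analysis.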

[2] = tested on: Mycobacterium tuberculosis; assay: Upregulation of Rv0331 RNA expression in Mycobacterium tuberculosis H37Rv ATCC 27294 at 2 to 10 ug/ml after 6 hrs by microarray analysis; assay type: functional, organism-based; summary of the method: as §1
[3] = tested on: Mycobacterium tuberculosis; assay: Upregulation of Rv3463 RNA expression in Mycobacterium tuberculosis H37Rv ATCC 27294 at 2 to 10 ug/ml after 6 hrs by microarray analysis; assay type: functional, organism-based; summary of the method: as §1
[4] = tested on: Mycobacterium tuberculosis; assay: Effect on trxC RNA expression in Mycobacterium tuberculosis H37Rv ATCC 27294 at 2 to 10 ug/ml after 6 hrs by microarray analysis; assay type: functional, organism-based; summary of the method: as §1
[5] = tested on: Mycobacterium tuberculosis; assay: Upregulation of clpB RNA expression in Mycobacterium tuberculosis H37Rv ATCC 27294 at 2 to 10 ug/ml after 6 hrs by microarray analysis; assay type: functional, organism-based; summary of the method: as §1
[6] = tested on: Mycobacterium tuberculosis; assay: Effect on trxB2 RNA expression in Mycobacterium tuberculosis H37Rv ATCC 27294 at 2 to 10 ug/ml after 6 hrs by microarray analysis; assay type: functional, organism-based; summary of the method: as §1
[7] = tested on: Mycobacterium tuberculosis; assay: Upregulation of hsp RNA expression in Mycobacterium tuberculosis H37Rv ATCC 27294 at 2 to 10 ug/ml after 6 hrs by microarray analysis; assay type: functional, organism-based; summary of the method: as §1
[8] = tested on: Mycobacterium tuberculosis; assay: Upregulation of Rv1334 RNA expression in Mycobacterium tuberculosis H37Rv ATCC 27294 at 2 to 10 ug/ml after 6 hrs by microarray analysis; assay type: functional, organism-based; summary of the method: as §1
[9] = tested on: Mycobacterium tuberculosis; assay: Upregulation of Rv3054c RNA expression in Mycobacterium tuberculosis H37Rv ATCC 27294 at 2 to 10 ug/ml after 6 hrs by microarray analysis; assay type: functional, organism-based; summary of the method: as §1
[10] = tested on: Mycobacterium tuberculosis; assay: Upregulation of sigH RNA expression in Mycobacterium tuberculosis H37Rv ATCC 27294 at 2 to 10 ug/ml after 6 hrs by microarray analysis; assay type: functional, organism-based; summary of the method: as §1
[11] = tested on: Mycobacterium tuberculosis; assay: Upregulation of dnaK RNA expression in Mycobacterium tuberculosis H37Rv ATCC 27294 at 2 to 10 ug/ml after 6 hrs by microarray analysis; assay type: functional, organism-based; summary of the method: as §1
[12] = tested on: Mycobacterium tuberculosis; assay: Upregulation of dnaJ RNA expression in Mycobacterium tuberculosis H37Rv ATCC 27294 at 2 to 10 ug/ml after 6 hrs by microarray analysis; assay type: functional, organism-based; summary of the method: as §1
Staphylococcus aureus [13] = assay: Antibacterial activity against Staphylococcus aureus EMRSA15 after 72 hrs; assay type: functional; conditions: EMRSA15, 72 h
Summary of the method: (§2)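 S. aureus strains tested in a MIC assay; norfloxacin and oxacillin used as positive controls.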

Staphylococcus aureus [14] = assay: Antibacterial activity against tetracycline-effluxing Staphylococcus aureus XU212 after 72 hrs; assay type: functional; conditions: XU212, 72 h; summary of the method: as §2
Staphylococcus aureus [15] = assay: Antibacterial activity against Staphylococcus aureus SA1199B overexpressing NorA efflux pump after 72 hrs; assay type: functional
[16] = tested on: Mycolicibacterium smegmatis; assay: Antibacterial activity against Mycobacterium smegmatis after 72 hrs; assay type: functional
Summary of the method: (§3)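 Fast-growing mycobacteria obtained from NCTC; cultures grown on Columbia blood agar with 7% defibrinated horse blood at 37 °C for 72 h before MIC determination. Ethambutol and isoniazid served as positive controls.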

[17] = tested on: Mycolicibacterium fortuitum; assay: Antibacterial activity against Mycobacterium fortuitum after 72 hrs; assay type: functional; summary of the method: as §3
Mycolicibacterium phlei = assay: Antibacterial activity against Mycobacterium phlei after 72 hrs; assay type: functional; summary of the method: as §3

Oc1cccc2cccnc12
active: Activity [1] | Activity [2] | Activity [3] | Activity [4] | Activity [5] | Activity [6] | Activity [7] | Activity [8] | Activity [9] | Activity [10] | Activity [11] | Activity [12]

CCn1cc(C(=O)O)c(=O)c2cc(F)c(N3CCNCC3)cc21 [NORFLOXACIN]
0.5 µg/mL: MIC (Staphylococcus aureus [13])
32 µg/mL: MIC (Staphylococcus aureus [15])
16 µg/mL: MIC (Staphylococcus aureus [14])

CSSc1ccccc1
128 µg/mL: MIC (Staphylococcus aureus [15])
> 128 µg/mL: MIC (Staphylococcus aureus [13]) | MIC (Staphylococcus aureus [14]) | MIC [17] | MIC (Mycolicibacterium phlei)
64 µg/mL: MIC [16]
